Legend:
[1] = target: Tyrosine-protein kinase JAK1 (Homo sapiens, UniProt P23458); assay: Inhibition of JAK1 (unknown origin) in presence of Mg/ATP mixture by [gamma p33]-ATP based radiometric assay
Summary of the method: (§1)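 IC50 values determined by Eurofins Discovery.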

[2] = Selectivity ratio of IC50 for FLT3 (unknown origin) to IC50 for JAK2 (unknown origin)
[3] = target: T1, Receptor-type tyrosine-protein kinase FLT3 (Homo sapiens, UniProt P36888); assay: Inhibition of FLT3 in human MOLM-13 cells; type: cell-based
T1 sequence (P36888 whole entry): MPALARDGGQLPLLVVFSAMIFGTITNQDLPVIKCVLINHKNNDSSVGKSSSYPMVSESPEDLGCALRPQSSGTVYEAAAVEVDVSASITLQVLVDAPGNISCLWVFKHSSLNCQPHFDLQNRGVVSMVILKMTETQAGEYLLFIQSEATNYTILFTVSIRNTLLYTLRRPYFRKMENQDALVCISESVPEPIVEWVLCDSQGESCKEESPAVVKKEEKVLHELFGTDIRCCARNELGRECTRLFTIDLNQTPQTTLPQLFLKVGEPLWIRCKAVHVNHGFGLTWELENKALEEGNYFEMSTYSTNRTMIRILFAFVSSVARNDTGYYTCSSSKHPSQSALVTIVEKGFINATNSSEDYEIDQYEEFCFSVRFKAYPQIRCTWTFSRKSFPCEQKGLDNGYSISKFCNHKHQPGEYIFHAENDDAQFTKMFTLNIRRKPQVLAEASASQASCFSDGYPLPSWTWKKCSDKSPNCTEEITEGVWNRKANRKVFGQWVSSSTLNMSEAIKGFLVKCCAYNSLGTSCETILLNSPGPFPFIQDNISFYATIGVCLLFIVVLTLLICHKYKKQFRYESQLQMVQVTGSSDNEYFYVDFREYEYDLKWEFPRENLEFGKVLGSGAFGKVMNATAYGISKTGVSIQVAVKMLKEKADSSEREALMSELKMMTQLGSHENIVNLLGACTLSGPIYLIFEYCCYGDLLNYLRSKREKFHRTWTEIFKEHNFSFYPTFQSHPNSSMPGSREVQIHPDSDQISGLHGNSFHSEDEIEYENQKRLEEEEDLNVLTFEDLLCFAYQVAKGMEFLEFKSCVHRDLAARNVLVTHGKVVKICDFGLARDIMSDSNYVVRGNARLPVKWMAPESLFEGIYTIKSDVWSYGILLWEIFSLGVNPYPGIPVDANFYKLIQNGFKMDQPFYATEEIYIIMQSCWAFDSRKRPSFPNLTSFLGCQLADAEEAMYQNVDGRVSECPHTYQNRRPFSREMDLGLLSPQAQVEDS
Summary of the method: (§2)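 Cell proliferation assay. IC50 is the concentration that inhibits proliferation by 50%, taken from dose–response curves. Mean ± SEM of at least three independent experiments.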

[4] = Oral bioavailability in Sprague-Dawley rat at 5 mg/kg measured upto 24 hrs by LC-MS/MS analysis; type: ADME, organism-based; details: in vivo
Summary of the method: (§3)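 Sprague–Dawley rats, n = 5 per group, dosed at 5 mg/kg as a solution in 2% ethanol and 1% Tween 80, pH 5.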

[5] = Metabolic stability in human liver microsomes assessed as half life; type: ADME, Microsome
[6] = target: T1, Receptor-type tyrosine-protein kinase FLT3; assay: Inhibition of FLT3 (unknown origin) in presence of Mg/ATP mixture by [gamma p33]-ATP based radiometric assay; summary of the method: as §1
[7] = Half life in Sprague-Dawley rat at 5 mg/kg, po measured upto 24 hrs by LC-MS/MS analysis; type: ADME, organism-based; details: Sprague-Dawley, in vivo
Summary of the method: (§4)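 Sprague–Dawley rats, n = 5, dosed at 5 mg/kg as a solution in 2% ethanol and 1% Tween 80, pH 5.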

[8] = target: T2, Tyrosine-protein kinase JAK2 (Homo sapiens, UniProt O60674); assay: Inhibition of JAK2 (unknown origin) in presence of Mg/ATP mixture by [gamma p33]-ATP based radiometric assay; summary of the method: as §1
[9] = Cmax in Sprague-Dawley rat at 5 mg/kg, po measured upto 24 hrs by LC-MS/MS analysis; type: ADME, organism-based; set-up: dose 5 mg/kg, time < 24 hrs, route po; details: Sprague-Dawley, in vivo, read-out: Cmax; summary of the method: as §4
[10] = Clearance in Sprague-Dawley rat at 5 mg/kg, po measured upto 24 hrs by LC-MS/MS analysis; type: ADME, organism-based; details: in vivo; summary of the method: as §4
[11] = target: T2, Tyrosine-protein kinase JAK2; assay: Inhibition of human JAK2 JH1 expressed in baculovirus infected Sf9 cells assessed as residual activity at 100 nM relative to control
[12] = Selectivity ratio of IC50 for TYK2 (unknown origin) to IC50 for JAK2 (unknown origin)
[13] = target: T3, Tyrosine-protein kinase JAK3 (Homo sapiens, UniProt P52333); assay: Inhibition of JAK3 (unknown origin) in presence of Mg/ATP mixture by [gamma p33]-ATP based radiometric assay
T3 sequence (P52333 whole entry): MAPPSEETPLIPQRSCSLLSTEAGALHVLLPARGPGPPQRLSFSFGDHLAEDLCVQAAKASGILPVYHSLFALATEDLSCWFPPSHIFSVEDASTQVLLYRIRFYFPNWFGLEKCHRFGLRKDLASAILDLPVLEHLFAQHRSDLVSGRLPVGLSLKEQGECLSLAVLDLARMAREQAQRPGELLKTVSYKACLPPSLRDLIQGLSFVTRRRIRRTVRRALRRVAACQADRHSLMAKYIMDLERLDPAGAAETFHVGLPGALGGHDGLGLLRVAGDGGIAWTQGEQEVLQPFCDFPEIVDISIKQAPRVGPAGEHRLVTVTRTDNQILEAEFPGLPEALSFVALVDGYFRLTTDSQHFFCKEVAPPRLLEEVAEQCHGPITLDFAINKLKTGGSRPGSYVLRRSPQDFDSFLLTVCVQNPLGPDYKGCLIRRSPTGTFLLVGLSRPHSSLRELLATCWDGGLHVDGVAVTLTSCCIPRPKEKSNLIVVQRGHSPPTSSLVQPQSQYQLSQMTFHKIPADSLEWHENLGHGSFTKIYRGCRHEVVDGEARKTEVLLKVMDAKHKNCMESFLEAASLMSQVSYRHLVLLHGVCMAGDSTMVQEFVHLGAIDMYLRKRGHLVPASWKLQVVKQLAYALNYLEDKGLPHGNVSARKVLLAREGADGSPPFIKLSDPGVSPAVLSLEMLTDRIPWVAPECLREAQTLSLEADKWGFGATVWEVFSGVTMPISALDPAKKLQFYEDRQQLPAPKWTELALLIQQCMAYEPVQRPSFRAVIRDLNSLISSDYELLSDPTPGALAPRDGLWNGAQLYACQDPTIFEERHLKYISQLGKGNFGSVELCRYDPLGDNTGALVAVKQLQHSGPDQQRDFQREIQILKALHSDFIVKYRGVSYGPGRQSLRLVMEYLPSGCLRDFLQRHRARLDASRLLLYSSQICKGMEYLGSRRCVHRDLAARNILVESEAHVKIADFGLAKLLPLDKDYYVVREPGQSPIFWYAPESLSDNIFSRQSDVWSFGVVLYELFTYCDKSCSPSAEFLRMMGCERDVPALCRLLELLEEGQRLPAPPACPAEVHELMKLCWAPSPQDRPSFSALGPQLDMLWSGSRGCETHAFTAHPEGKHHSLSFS

[14] = Selectivity ratio of IC50 for JAK3 (unknown origin) to IC50 for JAK2 (unknown origin)
[15] = target: Tyrosine-protein kinase JAK2 (Mus musculus, UniProt Q62120, V617F); assay: Inhibition of JAK2 V617F mutant in mouse BaF3 cells; type: cell-based; summary of the method: as §2
[16] = AUC(0 to t) in Sprague-Dawley rat at 5 mg/kg, po measured upto 24 hrs by LC-MS/MS analysis; type: ADME, organism-based; set-up: time < 24 hrs, dose 5 mg/kg, route po; details: in vivo; summary of the method: as §4
[17] = target: Tyrosine-protein kinase JAK2 (Homo sapiens, UniProt O60674, V617F); assay: Inhibition of JAK2 V617F mutant in human SET2 cells; type: cell-based; summary of the method: as §2
[18] = target: Non-receptor tyrosine-protein kinase TYK2 (Homo sapiens, UniProt P29597); assay: Inhibition of TYK2 (unknown origin) in presence of Mg/ATP mixture by [gamma p33]-ATP based radiometric assay
[19] = Tmax in Sprague-Dawley rat at 5 mg/kg, po measured upto 24 hrs by LC-MS/MS analysis; type: ADME, organism-based; details: Sprague-Dawley, in vivo, read-out: Tmax; summary of the method: as §3

Tyrosine-protein kinase JAK2 (Homo sapiens, UniProt O60674, V617F), sequence (O60674 whole entry V617F): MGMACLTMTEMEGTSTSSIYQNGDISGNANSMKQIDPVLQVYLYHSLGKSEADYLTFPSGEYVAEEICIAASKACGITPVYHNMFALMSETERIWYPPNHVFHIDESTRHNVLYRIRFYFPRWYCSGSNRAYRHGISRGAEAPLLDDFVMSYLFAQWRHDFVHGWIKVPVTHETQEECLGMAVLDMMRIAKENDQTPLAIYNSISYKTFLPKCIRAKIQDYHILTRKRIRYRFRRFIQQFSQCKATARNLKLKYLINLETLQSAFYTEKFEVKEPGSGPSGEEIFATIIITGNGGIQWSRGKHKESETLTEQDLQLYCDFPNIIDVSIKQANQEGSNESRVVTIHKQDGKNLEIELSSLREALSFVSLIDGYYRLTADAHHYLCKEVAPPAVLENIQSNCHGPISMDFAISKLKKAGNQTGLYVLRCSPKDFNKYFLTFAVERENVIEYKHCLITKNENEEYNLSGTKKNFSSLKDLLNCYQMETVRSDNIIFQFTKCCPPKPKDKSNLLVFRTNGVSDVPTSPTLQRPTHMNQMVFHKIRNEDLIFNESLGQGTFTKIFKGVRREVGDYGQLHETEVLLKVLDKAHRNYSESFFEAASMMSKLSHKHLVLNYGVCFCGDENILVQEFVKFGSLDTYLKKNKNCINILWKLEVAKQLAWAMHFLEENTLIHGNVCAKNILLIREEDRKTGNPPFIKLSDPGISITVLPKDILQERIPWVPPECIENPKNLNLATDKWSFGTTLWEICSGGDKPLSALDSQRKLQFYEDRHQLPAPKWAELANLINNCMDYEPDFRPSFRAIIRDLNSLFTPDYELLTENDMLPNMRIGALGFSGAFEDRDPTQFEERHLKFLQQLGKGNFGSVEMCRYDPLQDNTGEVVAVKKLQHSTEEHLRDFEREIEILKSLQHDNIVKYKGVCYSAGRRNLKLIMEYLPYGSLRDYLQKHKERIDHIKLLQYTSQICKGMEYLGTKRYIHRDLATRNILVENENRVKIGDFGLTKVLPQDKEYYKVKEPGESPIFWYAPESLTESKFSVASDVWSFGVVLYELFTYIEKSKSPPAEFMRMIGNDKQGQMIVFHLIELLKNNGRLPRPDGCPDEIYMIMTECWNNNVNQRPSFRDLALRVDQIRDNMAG
Tyrosine-protein kinase JAK1, sequence (P23458 whole entry): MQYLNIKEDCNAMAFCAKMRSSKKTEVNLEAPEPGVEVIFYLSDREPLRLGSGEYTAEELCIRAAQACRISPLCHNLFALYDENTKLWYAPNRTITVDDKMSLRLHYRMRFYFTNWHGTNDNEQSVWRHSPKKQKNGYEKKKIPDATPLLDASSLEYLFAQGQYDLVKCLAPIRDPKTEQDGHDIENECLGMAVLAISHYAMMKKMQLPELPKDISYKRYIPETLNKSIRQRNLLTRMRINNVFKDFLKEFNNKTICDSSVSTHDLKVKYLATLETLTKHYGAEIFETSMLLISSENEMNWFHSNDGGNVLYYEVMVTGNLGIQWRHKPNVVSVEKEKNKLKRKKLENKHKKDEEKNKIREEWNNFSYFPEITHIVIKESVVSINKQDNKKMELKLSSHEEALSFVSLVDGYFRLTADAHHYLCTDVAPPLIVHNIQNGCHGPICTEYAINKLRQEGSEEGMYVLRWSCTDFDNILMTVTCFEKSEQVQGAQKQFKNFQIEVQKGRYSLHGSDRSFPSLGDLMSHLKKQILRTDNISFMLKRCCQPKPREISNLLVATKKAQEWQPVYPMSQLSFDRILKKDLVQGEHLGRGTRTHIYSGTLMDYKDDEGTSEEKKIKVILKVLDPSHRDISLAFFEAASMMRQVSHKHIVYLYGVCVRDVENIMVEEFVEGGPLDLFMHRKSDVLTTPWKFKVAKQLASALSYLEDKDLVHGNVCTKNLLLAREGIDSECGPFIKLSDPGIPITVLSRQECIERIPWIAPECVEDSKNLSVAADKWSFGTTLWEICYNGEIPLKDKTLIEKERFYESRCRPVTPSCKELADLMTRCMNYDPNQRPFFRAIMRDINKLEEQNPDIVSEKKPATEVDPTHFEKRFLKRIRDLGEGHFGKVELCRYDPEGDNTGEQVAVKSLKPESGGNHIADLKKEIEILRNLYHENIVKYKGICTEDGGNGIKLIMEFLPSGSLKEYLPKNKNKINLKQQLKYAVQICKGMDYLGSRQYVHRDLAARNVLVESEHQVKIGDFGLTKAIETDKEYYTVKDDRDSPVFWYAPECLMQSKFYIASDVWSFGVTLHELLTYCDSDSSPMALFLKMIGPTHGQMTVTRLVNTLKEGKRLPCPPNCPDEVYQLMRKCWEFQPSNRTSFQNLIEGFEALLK
Non-receptor tyrosine-protein kinase TYK2, sequence (P29597 whole entry): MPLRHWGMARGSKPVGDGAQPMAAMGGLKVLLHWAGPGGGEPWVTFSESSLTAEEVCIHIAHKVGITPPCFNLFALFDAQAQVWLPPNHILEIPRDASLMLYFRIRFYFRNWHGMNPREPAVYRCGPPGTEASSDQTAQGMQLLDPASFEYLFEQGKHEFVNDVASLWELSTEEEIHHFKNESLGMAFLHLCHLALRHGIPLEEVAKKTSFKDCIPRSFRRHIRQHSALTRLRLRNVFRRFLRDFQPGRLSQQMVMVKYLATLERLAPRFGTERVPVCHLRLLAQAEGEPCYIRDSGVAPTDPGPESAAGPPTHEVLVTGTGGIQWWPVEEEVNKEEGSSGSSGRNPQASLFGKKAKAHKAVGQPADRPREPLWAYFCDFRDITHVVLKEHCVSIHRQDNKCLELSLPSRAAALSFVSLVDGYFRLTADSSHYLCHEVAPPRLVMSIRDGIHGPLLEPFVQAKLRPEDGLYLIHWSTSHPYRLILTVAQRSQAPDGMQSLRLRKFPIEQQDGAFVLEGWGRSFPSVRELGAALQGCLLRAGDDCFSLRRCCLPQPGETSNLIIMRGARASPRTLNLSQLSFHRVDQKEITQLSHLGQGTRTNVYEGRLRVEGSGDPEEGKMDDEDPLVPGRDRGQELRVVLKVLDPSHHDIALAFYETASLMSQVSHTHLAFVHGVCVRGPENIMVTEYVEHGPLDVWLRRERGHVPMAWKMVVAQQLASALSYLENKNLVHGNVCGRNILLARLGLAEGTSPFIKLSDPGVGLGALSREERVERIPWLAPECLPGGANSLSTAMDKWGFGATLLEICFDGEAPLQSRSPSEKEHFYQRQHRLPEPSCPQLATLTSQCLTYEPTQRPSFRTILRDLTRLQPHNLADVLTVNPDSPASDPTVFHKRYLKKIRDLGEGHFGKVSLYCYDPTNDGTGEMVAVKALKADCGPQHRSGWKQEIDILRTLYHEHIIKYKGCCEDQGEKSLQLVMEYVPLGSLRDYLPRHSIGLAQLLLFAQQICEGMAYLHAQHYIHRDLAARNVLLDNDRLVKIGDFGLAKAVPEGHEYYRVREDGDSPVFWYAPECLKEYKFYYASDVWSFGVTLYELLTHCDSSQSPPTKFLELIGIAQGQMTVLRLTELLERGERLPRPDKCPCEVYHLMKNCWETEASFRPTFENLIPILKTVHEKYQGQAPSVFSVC
T2 sequence (O60674 whole entry): as the sequence (O60674 whole entry V617F) above, with F617V counted along it
Tyrosine-protein kinase JAK2 (Mus musculus, UniProt Q62120, V617F), sequence (Q62120 as listed by the source V617F): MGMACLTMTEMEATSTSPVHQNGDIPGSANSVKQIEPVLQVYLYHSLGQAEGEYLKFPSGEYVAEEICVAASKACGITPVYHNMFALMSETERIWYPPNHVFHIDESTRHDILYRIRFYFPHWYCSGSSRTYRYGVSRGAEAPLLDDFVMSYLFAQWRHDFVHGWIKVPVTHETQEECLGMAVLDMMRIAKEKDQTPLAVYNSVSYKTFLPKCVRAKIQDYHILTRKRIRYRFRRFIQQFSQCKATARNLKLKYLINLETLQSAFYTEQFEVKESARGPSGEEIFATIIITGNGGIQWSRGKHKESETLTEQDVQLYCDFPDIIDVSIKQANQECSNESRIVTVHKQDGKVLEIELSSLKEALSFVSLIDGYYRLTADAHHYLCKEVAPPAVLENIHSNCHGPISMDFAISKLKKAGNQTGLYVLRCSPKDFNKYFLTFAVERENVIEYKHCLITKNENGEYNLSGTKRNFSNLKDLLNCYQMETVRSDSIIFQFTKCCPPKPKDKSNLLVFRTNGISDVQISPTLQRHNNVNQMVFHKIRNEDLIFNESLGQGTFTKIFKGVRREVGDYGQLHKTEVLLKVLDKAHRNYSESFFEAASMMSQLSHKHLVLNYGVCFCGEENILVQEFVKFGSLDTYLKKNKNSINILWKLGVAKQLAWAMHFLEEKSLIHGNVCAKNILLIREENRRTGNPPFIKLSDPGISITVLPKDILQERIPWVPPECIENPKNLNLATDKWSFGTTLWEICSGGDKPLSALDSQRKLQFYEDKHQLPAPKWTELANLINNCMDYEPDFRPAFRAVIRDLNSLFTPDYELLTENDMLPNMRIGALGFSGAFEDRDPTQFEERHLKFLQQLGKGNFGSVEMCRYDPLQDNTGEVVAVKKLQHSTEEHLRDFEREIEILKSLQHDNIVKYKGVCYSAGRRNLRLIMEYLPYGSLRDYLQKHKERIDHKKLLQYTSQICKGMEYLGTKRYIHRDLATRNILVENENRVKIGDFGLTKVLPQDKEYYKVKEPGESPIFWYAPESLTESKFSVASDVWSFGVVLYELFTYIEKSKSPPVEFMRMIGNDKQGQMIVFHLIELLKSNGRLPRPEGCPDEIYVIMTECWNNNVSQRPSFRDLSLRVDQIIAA

| SMILES | IC50 [1] [nM] | Ratio IC50 [2] | IC50 [3] [nM] | bioavailability [4] [%] | half-life [5] [h] | IC50 [6] [nM] | half-life [7] [h] | IC50 [8] [nM] | Cmax [9] [ng/mL] | CL [10] [mL/min/kg] | Activity [11] [%] | Ratio IC50 [12] | IC50 [13] [nM] | Ratio IC50 [14] | IC50 [15] [nM] | AUCt [16] [ng·h/mL] | IC50 [17] [nM] | IC50 [18] [nM] | Tmax [19] [h] |
| --- | --- | --- | --- | --- | --- | --- | --- | --- | --- | --- | --- | --- | --- | --- | --- | --- | --- | --- | --- |
| CCS(=O)(=O)NCc1ccc(Nc2ncc(C)c(-c3cnn(C(C)C)c3)n2)cc1 | 142 | 68.7 | 1510 | 35.7 | > 2 | 412 | 6.3 | 6 | 77.8 | 340 | 0 | 32 | 287 | 47.8 | 69.2 | 1556.8 | 212 | 192 | 1 |
| Cc1cnc(Nc2ccc(CNC(=O)CCCN(C)C)cc2)nc1-c1cnn(C(C)C)c1 | – | – | 5840 | – | 1.27 | – | – | – | – | – | 55 | – | – | – | 870 | – | 1960 | – | – |
| Cc1cnc(Nc2ccc(CCNC(=O)CCCl)cc2)nc1-c1cnn(C(C)C)c1 | – | – | > 10000 | – | 0.672 | – | – | – | – | – | 67 | – | – | – | 2200 | – | 5620 | – | – |
| Cc1cnc(Nc2ccc(CCNC(=O)CCl)cc2)nc1-c1cnn(C(C)C)c1 | – | – | 1680 | – | 0.493 | – | – | – | – | – | 48 | – | – | – | 372 | – | 1550 | – | – |
| C=CS(=O)(=O)NCCc1ccc(Nc2ncc(C)c(-c3cnn(C(C)C)c3)n2)cc1 | – | – | 1800 | – | 1.48 | – | – | – | – | – | 30 | – | – | – | 169 | – | 761 | – | – |

Results, then the compound that gave them:

| IC50 [1] [nM] | Ratio IC50 [2] | IC50 [3] [nM] | bioavailability [4] [%] | half-life [5] [h] | IC50 [6] [nM] | half-life [7] [h] | IC50 [8] [nM] | Cmax [9] [ng/mL] | CL [10] [mL/min/kg] | Activity [11] [%] | Ratio IC50 [12] | IC50 [13] [nM] | Ratio IC50 [14] | IC50 [15] [nM] | AUCt [16] [ng·h/mL] | IC50 [17] [nM] | IC50 [18] [nM] | Tmax [19] [h] | SMILES |
| --- | --- | --- | --- | --- | --- | --- | --- | --- | --- | --- | --- | --- | --- | --- | --- | --- | --- | --- | --- |
| 87 | 77.7 | 1280 | – | > 2 | 311 | – | 4 | – | – | 9 | 15.5 | 156 | 39 | 72 | – | 205 | 62 | – | Cc1cnc(Nc2ccc(CNC(=O)C3CC3)cc2)nc1-c1cnn(C(C)C)c1 |
| 43 | 15.4 | 756 | – | 0.913 | 108 | – | 7 | – | – | 5 | 6.1 | 54 | 7.7 | 87.5 | – | 563 | 43 | – | Cc1cnc(Nc2ccc(CNC(=O)/C=C/C(=O)c3ccccc3)cc2)nc1-c1cnn(C(C)C)c1 |
| – | – | 5560 | – | 0.742 | – | – | – | – | – | 45 | – | – | – | 385 | – | 985 | – | – | Cc1cnc(Nc2ccc(CNC(=O)CCCl)cc2)nc1-c1cnn(C(C)C)c1 |

Reference: ChEMBL document CHEMBL5325511, “Discovery of N-(4-(Aminomethyl)phenyl)-5-methylpyrimidin-2-amine Derivatives as Potent and Selective JAK2 Inhibitors” (ACS Med Chem Lett, 2023)
